TRPC4 act – activators of mouse TRPC4 channel. Q9QUQ5. HEK293 TRPC4beta/mu-opioid, Fluo4 calcium fluorescence; hits give high values. B-score at 10 µM. 310,000 tested, 0.49% active;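 active means B-score above 5 SD of library B-scores, and initial fluorescence ratio not above library mean plus 5 SD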;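 further: positive B-score marks a calcium rise read as TRPC4 activation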
Target sequence (Q9QUQ5 whole entry, looked up): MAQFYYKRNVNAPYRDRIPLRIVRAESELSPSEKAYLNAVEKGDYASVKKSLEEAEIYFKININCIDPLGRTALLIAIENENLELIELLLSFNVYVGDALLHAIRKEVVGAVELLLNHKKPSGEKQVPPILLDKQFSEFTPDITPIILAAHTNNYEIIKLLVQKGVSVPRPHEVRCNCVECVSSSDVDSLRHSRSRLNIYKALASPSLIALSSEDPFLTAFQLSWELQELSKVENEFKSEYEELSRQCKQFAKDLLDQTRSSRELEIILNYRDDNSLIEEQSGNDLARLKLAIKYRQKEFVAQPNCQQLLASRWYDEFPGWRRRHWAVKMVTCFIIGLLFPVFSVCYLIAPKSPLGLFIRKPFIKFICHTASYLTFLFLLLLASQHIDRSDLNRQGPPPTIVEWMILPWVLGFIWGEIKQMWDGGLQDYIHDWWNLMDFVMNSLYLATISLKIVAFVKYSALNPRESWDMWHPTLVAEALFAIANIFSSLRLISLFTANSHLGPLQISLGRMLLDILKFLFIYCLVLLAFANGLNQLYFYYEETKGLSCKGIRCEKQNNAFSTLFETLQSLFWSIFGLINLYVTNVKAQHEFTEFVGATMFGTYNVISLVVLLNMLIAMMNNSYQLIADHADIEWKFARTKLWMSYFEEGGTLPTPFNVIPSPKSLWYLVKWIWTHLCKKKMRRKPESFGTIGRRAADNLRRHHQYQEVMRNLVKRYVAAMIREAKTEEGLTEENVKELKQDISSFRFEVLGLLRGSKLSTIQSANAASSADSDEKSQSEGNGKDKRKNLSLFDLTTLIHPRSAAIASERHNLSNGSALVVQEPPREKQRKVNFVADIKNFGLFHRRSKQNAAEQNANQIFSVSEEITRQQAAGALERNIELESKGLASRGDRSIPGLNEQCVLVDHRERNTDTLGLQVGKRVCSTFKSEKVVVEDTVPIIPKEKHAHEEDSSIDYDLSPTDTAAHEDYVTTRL
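Incubation: 45 min room-temperature Fluo4 loading, 110 s read / System: HEK293 cells stably co-expressing mouse TRPC4beta and mu-opioid receptor / Signal: Fluo4 fluorescence, kinetic / Control set: buffer (low) and maximal DAMGO (high) / Measure: integrated baseline-normalised fluorescence ratio, converted to per-well B score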
TRPC4 inh – TRPC4 (mouse) channel inhibition | 300,000 tested, 0.39% active | Q9QUQ5 | HEK293 TRPC4beta/mu-opioid, DAMGO-evoked Fluo4 calcium flux; hits give low values | B-score at 10 µM;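 active means B-score over 3 SD under the library average, no early fluorescence shift, positive overall ratio signal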
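Assay system: HEK293 cells with stable TRPC4beta plus mu-opioid receptor expression. Dosing: single dose. Measured by: Fluo4 Ca2+ flux fluorescence. Also added: DAMGO in two steps, submaximal then maximal. Read-out: B score from integrated Fluo4 fluorescence ratio.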
TRPC6 act – mouse TRPC6 channel activation. B-score at 10 µM. HEK293-TRPC6 membrane potential dye fluorescence; hits give high values. AID 2550. 310,000 tested, 0.13% active;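 active means B-score of the integrated fluorescence ratio above library mean plus 3 SD, and starting fluorescence ratio within library mean plus 5 SD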;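 further: higher score means more depolarization so channel activation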
TRPC4 PAM – TRPC4 (mouse) allosteric potentiation; Q9QUQ5; HEK293 TRPC4beta/mu-opioid, DAMGO EC20, Fluo-4 Ca2+ flux; hits give high values; 310,000 tested, 0.42% active; B-score at 10 µM; AID 2227;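 active means B-score of calcium response area above 5 SD of library B-scores, with initial fluorescence ratio within 5 SD of library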
TRPC6 inhibitor – mouse TRPC6 channel inhibition | Q61143 | HEK293-TRPC6, membrane potential dye, ACh-evoked depolarization; hits give low values | B-score at 10 µM | 310,000 tested, 1.1% active;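 active means B-score under library mean minus 3 SD, initial fluorescence not abnormally high, positive integrated signal ratio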;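 further: B-score derived from integrated fluorescence ratio over the kinetic read; more negative B-score means stronger inhibition of depolarization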
TRPC4 spec 2 – second selectivity test of TRPC6 inhibitors: effect on mouse TRPC4. inhibition, % at 10 µM. shares compounds with TRPC6 inhibitor. 920 tested, 42% active. AID 2776. HEK293 TRPC4/MOR, membrane potential dye fluorescence; channel activated by saturating DAMGO dose;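 active means compounds whose fluorescence signal differed from control wells by over 3 SD, either direction, in both duplicate plates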
TRPC4 spec – mouse TRPC4 off-target activity of TRPC6 inhibitors; shares compounds with TRPC6 inhibitor; HEK293 TRPC4/mu-opioid, membrane potential fluorescence; activity change, negative = inhibition, % at 10 µM; 920 tested, 61% active; AID 2777;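 active means rise or fall in signal beyond 3 SD of buffer-only wells in both replicate plates, either sign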;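 further: integrated kinetic ratio of fluorescence range over baseline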
HEK293 MPD ctr 2-1 – second counter-screen for TRPC6 inhibitors: parental HEK293 cells. signal change vs control, % at 10 µM. AID 2779. shares compounds with TRPC6 inhibitor. parental HEK293 membrane potential dye fluorescence; maximal acetylcholine challenge after compound addition. 920 tested, 31% active;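 active means membrane potential signal moving either way by over 3 SD of the maximum-effect control, in both duplicate plates, meaning non-specific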
HEK293 MPD ctr-1 – checks TRPC6 inhibitor effects in parental HEK293 cells | shares compounds with TRPC6 inhibitor | parental HEK293 membrane potential dye fluorescence | membrane potential signal change, % at 10 µM | 920 tested, 60% active;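 active means membrane potential signal shifting up or down by more than 3 SD of buffer-only wells, on both duplicate plates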
HEK293 MPD ctr-2 – parental HEK293 nonspecific activity of TRPC6 modulators; shares compounds with TRPC6 inhibitor; membrane potential signal change, % at 10 µM; membrane potential dye fluorescence; AID 488924; 2,400 tested, 51% active;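 active means membrane potential signal moves up or down beyond 5 SD from buffer-only wells, on both duplicate plates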
HEK293 MPD ctr 2-2 – second check of TRPC6 modulator effects in parental HEK293 cells; shares compounds with TRPC6 inhibitor; membrane potential dye fluorescence; after compound, maximal acetylcholine stimulation; inhibition, % at 10 µM; 2,400 tested, 14% active;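 active means membrane potential signal drops by more than 5 SD from the mean control signal, in both duplicate plates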
TRPC4/MOR mod – tests whether TRPC6 modulators also affect mouse TRPC4; shares compounds with TRPC6 inhibitor; HEK293 TRPC4/mu-opioid, membrane potential fluorescence; percent change from control (negative = decrease, positive = increase), % at 10 µM; 2,400 tested, 69% active; AID 488927;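 active means membrane potential signal moved up or down beyond 5 SD of buffer control wells, in both duplicate plates, actives on both sides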
TRPC4 ctr inh 2 – mouse TRPC4 off-target activity of TRPC6 modulators, second screen | shares compounds with TRPC6 inhibitor | 2,400 tested, 55% active | inhibition, % at 10 µM | HEK293 TRPC4/mu-opioid, membrane potential dye fluorescence; stimulated with maximal-effect DAMGO | AID 488928;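 active means drop in membrane potential signal beyond 5 SD of the control wells in both duplicate plates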;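 further: TRPC4 counter screen for TRPC6 hits run under conditions tuned for TRPC6 not TRPC4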
TRPC6 block conf – confirmation of mouse TRPC6 inhibitors; 3,300 tested, 43% active; HEK293-TRPC6, membrane potential dye, ACh-evoked depolarization; shares compounds with TRPC6 inhibitor; inhibition, % at 10 µM;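 active means fluorescence ratio falls more than 5 SD below the full-stimulation control mean, in both duplicate runs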;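 further: integrated fluorescence ratio of peak minus minimum over baseline after agonist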
TRPC6 act confirm – mouse TRPC6 activator confirmation. HEK293-TRPC6 membrane potential dye fluorescence, FDSS. shares compounds with TRPC6 inhibitor. 2,800 tested, 11% active. AID 488961. activation, % at 10 µM;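 active means ratio signal rise beyond 5 SD above unstimulated control wells' mean, seen in both duplicate runs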
Hits are given with their value; n = inactive; x = no result shown; + = active, no number; ! = a repeat was not active. In the library only some 2.3% were active in any assay of this set; here they are far more common.

SMILES | TRPC4 act | TRPC4 inh | TRPC6 act | TRPC4 PAM | TRPC6 inhibitor | HEK293 MPD ctr-2 | HEK293 MPD ctr 2-2 | TRPC4/MOR mod | TRPC4 ctr inh 2 | TRPC6 block conf | TRPC6 act confirm | others
COc1cccc(OC2OC3COC(C)(C)OC3C(O)C2NC(C)=O)c1 (stereo not given) | n | n | n | n | n | x | x | x | x | x | x
CCOCCCn1cnc2c(c1=O)c1nc3ccccc3nc1n2-c1ccccc1 | n | n | n | n | n | x | x | x | x | x | x
CS(=O)(=O)N(CC(=O)Nc1ccc(S(=O)(=O)N2CCCC2)cc1)c1ccccc1 | n | n | n | n | n | x | x | x | x | x | x
CCC(C)N(CCNC(=O)CC1Oc2ccc(C)cc2NC1=O)C1CCCCC1 (stereo not given) | n | n | n | n | -8.4 | x | x | x | x | 53% | x | TRPC4 spec 2=n;TRPC4 spec=17%;HEK293 MPD ctr 2-1=n;HEK293 MPD ctr-1=13%
CN(C)CCOC(=O)/C(=C/c1cn(C)c2ccccc12)NC(=O)c1ccccc1 | n | n | n | n | -7.7 | x | x | x | x | n | n | TRPC4 spec 2=n;TRPC4 spec=n;HEK293 MPD ctr 2-1=n;HEK293 MPD ctr-1=n
CCOC(=O)c1c(-c2ccccc2)oc2cc(CN(C)C)c(O)c(CN(C)C)c12 | n | n | n | n | -7.7 | x | x | x | x | n | n | TRPC4 spec 2=n;TRPC4 spec=n;HEK293 MPD ctr 2-1=270%;HEK293 MPD ctr-1=n
Cc1ccc(NC(=O)Cn2nc(C)c(S(=O)(=O)N(C)C)c2C)cc1C | n | n | n | n | n | x | x | x | x | x | x
C(=N\Nc1nc2ccccc2[nH]1)/c1c[nH]c2ccccc12 | n | n | n | n | -9.7 | -105% | n | -26% | 74% | 56% | n
CC(=O)N(C)c1nnc(-c2cnccn2)s1 | n | n | n | n | -6.5 | -234% | n | -32% | n | n | n
Cc1ccc(Oc2ccc(NC(=O)Cn3ccsc3=N)cc2)cc1 | 60 | n | n | n | -8.3 | x | x | x | x | 89% | n | TRPC4 spec 2=29%;TRPC4 spec=n;HEK293 MPD ctr 2-1=n;HEK293 MPD ctr-1=n
COc1ccc(CNC(=O)CNS(=O)(=O)c2cccs2)cc1 | n | n | n | n | n | x | x | x | x | x | x
COc1ccc(Nc2nc(N3CCCCC3)c3ccccc3n2)cc1 | n | n | n | n | -7.5 | x | x | x | x | n | n | TRPC4 spec 2=n;TRPC4 spec=n;HEK293 MPD ctr 2-1=n;HEK293 MPD ctr-1=n
O=C(C1CCC1)N1CCC(O)(c2cccc(F)c2)CC1 | n | n | n | n | n | x | x | x | x | x | x
CSc1nc(N)c(C(=O)NC2CCCCC2)s1 | n | n | n | n | n | x | x | x | x | x | x
CCC(C)NC(=S)Nc1ccc2nc(N3CCOCC3)cc(C)c2c1 (stereo not given) | n | n | n | n | n | x | x | x | x | x | x
Cc1ccc(C(C(=O)NC2CCCCC2)N(Cc2ccco2)C(=O)Cn2cnc3ccccc32)cc1 (stereo not given) | n | n | 17 | n | n | n | n | 122% | n | n | 30%
Cn1c(Cn2c(=O)sc3ccccc32)nnc1SCC(=O)NCCc1ccccc1 | n | n | n | n | n | x | x | x | x | x | x
O=C(Nc1ccc(Cl)cc1)NN1CC(=O)N(c2cccc(C(F)(F)F)c2)CC1=O | n | n | n | n | n | x | x | x | x | x | x
COC(=O)c1cc(Br)ccc1NC(=O)CCNC(=O)c1ccco1 | n | n | n | n | n | x | x | x | x | x | x
COc1ccc(Br)c(C(=O)NCC2CCCCC2)c1 | n | n | n | n | -5.16 | n | n | 44.5% | 53.5% | n | x
COc1ccc(-n2c(SCC(=O)N/N=C(\C)c3cccnc3)nc3ccccc3c2=O)cc1 | n | n | n | n | n | x | x | x | x | x | x
Cc1ccc(-c2nc(SCC(=O)c3c(N)n(C)c(=O)n(C)c3=O)n[nH]2)cc1 | n | n | n | n | -5.1 | n | n | n | n | n | n
COc1ccc(C(=O)NNC(=O)COc2ccc(Cl)cc2)c(OC)c1 | n | n | n | n | n | x | x | x | x | x | x
COc1cccc(NC(=O)C(NC2CCCC2)c2ccccc2)c1 (stereo not given) | n | n | n | n | -9.6 | x | x | x | x | n | x | TRPC4 spec 2=n;TRPC4 spec=12%;HEK293 MPD ctr 2-1=245%;HEK293 MPD ctr-1=9.7%
COc1ccccc1CNS(=O)(=O)c1ccc2c(c1)NC(=O)C(C)S2 (stereo not given) | n | n | n | n | n | x | x | x | x | x | x
SMILES | TRPC4 act | TRPC4 inh | TRPC6 act | TRPC4 PAM | TRPC6 inhibitor | HEK293 MPD ctr-2 | HEK293 MPD ctr 2-2 | TRPC4/MOR mod | TRPC4 ctr inh 2 | TRPC6 block conf | TRPC6 act confirm | others
C[N+](C)(C)CCOC(=O)C1(c2ccccc2)CCCC1 | n | n | n | n | -8.5 | x | x | x | x | 69% | n | TRPC4 spec 2=n;TRPC4 spec=n;HEK293 MPD ctr 2-1=1.0%;HEK293 MPD ctr-1=n
CCCN(CCC)CC(O)Cn1cc(/C=C/C(=O)c2cccs2)c2ccccc21 (stereo not given) | n | n | n | n | -10.6 | x | x | x | x | n | n | TRPC4 spec 2=24.0%;TRPC4 spec=9.6%;HEK293 MPD ctr 2-1=n;HEK293 MPD ctr-1=16.5%
CCN1C(=O)/C(=C/N2CCc3ccccc32)SC1=S | n | n | n | n | n | x | x | x | x | x | x
COc1ccccc1N1CCN(C(c2cccs2)C(C)NC(=O)c2cccnc2)CC1 (stereo not given) | n | n | n | n | n | x | x | x | x | x | x
CCN1CCN(c2ccc(S(=O)(=O)N3CCCCC3)cc2NC(=O)c2ccc([N+](=O)[O-])o2)CC1 | n | n | n | n | -7.5 | -130% | n | -30% | 54% | n | n
Cc1cn2c(N)c(C=C3C=C(Cl)C(=O)C(Cl)=C3)c(=O)nc2s1 | n | n | 83 | n | n | + | 198% | 360% | n | n | 430%
COc1ccc(C2(C)NC(=O)N(CC(=O)Nc3cccnc3Cl)C2=O)cc1 (stereo not given) | n | n | n | n | n | x | x | x | x | x | x
CCc1ccc(-c2nc(CS(=O)CC(=O)NCCCN3CCC(C)CC3)c(C)o2)cc1 (stereo not given) | n | n | n | n | n | x | x | x | x | x | x
COc1ccc(NC(=S)N(CCCN2CCC(C)CC2)Cc2cccs2)cc1Cl | n | n | n | n | -6 | n | n | n | 84% | 48% | n
Cc1cc(=O)oc2cc(OCC(=O)N3CCN(C(=O)c4ccco4)CC3)ccc12 | n | n | n | n | -5.5 | n | n | n | n | n | n
